Data as given in ChEMBL document CHEMBL3580657, “Design and Evaluation of 3-(Benzylthio)benzamide Derivatives as Potent and Selective SIRT2 Inhibitors” (ACS Med Chem Lett, 2015).
pIC50: −log10 of the molar value. Calls of active or inactive are those of the source. No cut-off for these calls is given here.

Legend:
[1] = biological target: T1, NAD-dependent protein deacetylase sirtuin-2 (Homo sapiens, UniProt Q8IXJ6); assay: Inhibition of SIRT2 (unknown origin) by Flour-de-Lys fluorescent biochemical assay; conditions: for pIC50: read-out: IC50
T1 sequence (Q8IXJ6 whole entry): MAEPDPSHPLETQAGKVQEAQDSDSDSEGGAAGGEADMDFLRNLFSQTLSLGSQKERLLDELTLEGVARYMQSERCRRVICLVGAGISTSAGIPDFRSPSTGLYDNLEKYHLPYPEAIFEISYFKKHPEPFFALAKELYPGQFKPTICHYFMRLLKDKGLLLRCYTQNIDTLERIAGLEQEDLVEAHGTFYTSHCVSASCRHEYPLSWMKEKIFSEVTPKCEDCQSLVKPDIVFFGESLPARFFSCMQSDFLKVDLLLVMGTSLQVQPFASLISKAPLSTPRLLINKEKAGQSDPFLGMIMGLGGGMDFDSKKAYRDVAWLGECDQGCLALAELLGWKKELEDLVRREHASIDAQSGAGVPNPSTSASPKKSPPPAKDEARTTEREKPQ

[2] = biological target: T2, NAD-dependent protein deacetylase sirtuin-2 (Homo sapiens) (UniProt Q8IXJ6); assay: Inhibition of SIRT2 (unknown origin) at 10 uM by Flour-de-Lys fluorescent biochemical assay
T2 sequence (whole entry): T1 sequence (Q8IXJ6 whole entry)
Procedure, shortened: (§1)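 Biochemical sirtuin deacetylation assays (SIRT1, SIRT2, SIRT3) run as in earlier work. Single 10 μM dose in triplicate. Primary screen was SIRT2, with SIRT1 and SIRT3 as counter-screens. A reference compound was included with each assay.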

[3] = biological target: T3, NAD-dependent protein deacetylase sirtuin-1 (Homo sapiens) (UniProt Q96EB6); assay: Inhibition of SIRT1 (unknown origin) at 10 uM by Flour-de-Lys fluorescent biochemical assay; procedure, shortened: as §1
T3 sequence (whole entry): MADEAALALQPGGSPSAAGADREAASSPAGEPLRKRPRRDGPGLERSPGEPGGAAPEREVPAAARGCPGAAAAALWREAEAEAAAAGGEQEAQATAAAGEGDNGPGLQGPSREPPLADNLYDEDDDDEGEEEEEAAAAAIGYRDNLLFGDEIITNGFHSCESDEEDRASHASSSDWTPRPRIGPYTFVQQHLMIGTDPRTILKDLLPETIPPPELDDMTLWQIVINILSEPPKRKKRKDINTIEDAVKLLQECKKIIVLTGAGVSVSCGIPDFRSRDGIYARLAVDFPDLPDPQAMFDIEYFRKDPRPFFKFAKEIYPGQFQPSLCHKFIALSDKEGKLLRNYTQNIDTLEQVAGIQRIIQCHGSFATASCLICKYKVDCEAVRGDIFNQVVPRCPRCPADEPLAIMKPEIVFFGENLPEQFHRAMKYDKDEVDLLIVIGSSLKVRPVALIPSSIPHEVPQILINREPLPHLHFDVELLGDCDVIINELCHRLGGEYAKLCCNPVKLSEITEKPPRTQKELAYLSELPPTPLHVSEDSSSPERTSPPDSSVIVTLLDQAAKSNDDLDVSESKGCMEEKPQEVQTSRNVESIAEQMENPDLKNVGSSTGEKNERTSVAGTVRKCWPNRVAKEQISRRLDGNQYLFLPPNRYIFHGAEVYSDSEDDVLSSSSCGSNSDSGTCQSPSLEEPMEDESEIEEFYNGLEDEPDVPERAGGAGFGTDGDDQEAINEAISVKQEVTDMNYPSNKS

[4] = biological target: T4, NAD-dependent protein deacetylase sirtuin-3, mitochondrial (Homo sapiens) (UniProt Q9NTG7); assay: Inhibition of SIRT3 (unknown origin) at 10 uM by Flour-de-Lys fluorescent biochemical assay; procedure, shortened: as §1
T4 sequence (whole entry): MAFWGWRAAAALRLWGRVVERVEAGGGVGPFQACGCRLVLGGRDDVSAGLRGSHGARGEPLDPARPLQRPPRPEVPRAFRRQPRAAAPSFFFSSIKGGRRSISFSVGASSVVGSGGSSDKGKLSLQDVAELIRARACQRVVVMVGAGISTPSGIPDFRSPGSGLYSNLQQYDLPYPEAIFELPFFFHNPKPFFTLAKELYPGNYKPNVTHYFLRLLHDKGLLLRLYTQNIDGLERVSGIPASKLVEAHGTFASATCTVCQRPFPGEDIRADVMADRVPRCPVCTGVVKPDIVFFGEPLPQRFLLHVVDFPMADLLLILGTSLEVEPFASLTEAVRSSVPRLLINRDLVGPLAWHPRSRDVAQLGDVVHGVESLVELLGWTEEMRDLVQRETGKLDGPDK

[5] = biological target: T5, NAD-dependent protein deacetylase sirtuin-2 (Rattus norvegicus) (UniProt Q5RJQ4); assay: Inhibition of SIRT2 in rat PC12 cells expressing inducible HD103Q-EGFP fusion fragment of huntingtin mutant assessed as reduction in number and size of fluorescent polyQ inclusions at 5 uM treated simultaneously with 2.5 uM ecdysone-inducible gene inducer muristerone A for 24 hrs by fluorescence microscopy; type: cell-based; conditions: PC-12
T5 sequence (whole entry): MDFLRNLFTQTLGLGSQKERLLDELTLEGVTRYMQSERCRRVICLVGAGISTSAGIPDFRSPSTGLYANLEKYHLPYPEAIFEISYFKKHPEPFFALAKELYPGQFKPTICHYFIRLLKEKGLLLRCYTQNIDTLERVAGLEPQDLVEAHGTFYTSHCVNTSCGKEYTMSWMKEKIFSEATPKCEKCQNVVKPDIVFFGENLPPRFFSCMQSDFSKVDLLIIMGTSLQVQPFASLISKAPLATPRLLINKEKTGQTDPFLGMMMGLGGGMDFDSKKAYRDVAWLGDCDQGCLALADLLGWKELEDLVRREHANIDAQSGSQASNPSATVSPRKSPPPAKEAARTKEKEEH
Procedure, shortened: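 PC12 cells carrying inducible HD103Q-EGFP huntingtin fragment were induced with 2.5 μM muristerone A for 24 h, simultaneous with compound at 25, 10 or 5 μM. PolyQ aggregation was scored by epifluorescence microscopy as number and size of fluorescent inclusions.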

[6] = biological target: T5, NAD-dependent protein deacetylase sirtuin-2 (Rattus norvegicus); assay: Inhibition of SIRT2 in rat ST14A cells assessed as increase in alpha-tubulin K40 acetylation at 25 uM incubated for 6 hrs by SDS-PAGE and Western blotting method; type: cell-based
Procedure, shortened: (§2)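 Cells were treated with compound for 6 h across 0.5–50 μM. Extracts were resolved by SDS-PAGE and immunoblotted with an antibody to acetyl-K40 α-tubulin, with GAPDH as loading control. In ST14A, signal was normalized to GAPDH and quantified from blots.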

[7] = Toxicity in rat PC12 cells expressing inducible HD103Q-EGFP fusion fragment of huntingtin mutant assessed as effect on cell density at 5 uM by phase contrast microscopy; type: cell-based; conditions: pc-12, 5 µM
[8] = biological target: T5, NAD-dependent protein deacetylase sirtuin-2 (Rattus norvegicus); assay: Inhibition of SIRT2 in rat ST14A cells assessed as increase in alpha-tubulin K40 acetylation at 0.5 to 50 uM incubated for 6 hrs by SDS-PAGE and Western blotting method; type: cell-based; procedure, shortened: as §2

In the case of N#Cc1ccc(NC(=O)c2cccc(S(=O)(=O)Nc3ccc(Cl)cn3)c2)cc1, the IC50 [1] was “Not Active”.
With CSc1ccc(CSc2cccc(C(=O)Nc3ccc(C#N)cc3)c2)cc1 the inhibition [2] was 83%, the pIC50 [1] was 5.62 and the inhibition [3] was 3%. For the same compound, the inhibition [4] was 0%, the inhibition [5] was “Active” and the inhibition [6] was “Active”. For the same compound, the Activity [7] was “Non-toxic”.
With C[S+]([O-])c1ccc(NC(=O)c2cccc(SCc3ccc(Cl)cc3)c2)cc1 (stereo not drawn) the inhibition [2] was 60%, the pIC50 [1] was 5.08 and the inhibition [3] was 10%. For the same compound, the inhibition [4] was 8% and the inhibition [8] was “Dose-dependent effect”.
In the case of O=C(Nc1ccc(Cl)nn1)c1cccc(S(=O)(=O)Cc2ccc(Cl)cc2)c1, the inhibition [2] was 0%.
N#Cc1ccc(NC(=O)c2cccc(S(=O)(=O)Cc3ccc(Cl)cc3)c2)cc1 showed an inhibition [2] of 40%, a pIC50 [1] of 5.33 and an inhibition [3] of 0%. It also gave an inhibition [4] of 0%.
With O=C(Nc1ccc(Cl)cn1)c1cccc(S(=O)(=O)Cc2ccc(Cl)cc2)c1 the inhibition [2] was 2%.
With COc1ccc(C[S+]([O-])c2cccc(C(=O)Nc3ccc(C#N)cc3)c2)cc1 (stereo not drawn) the inhibition [2] was 21%.
In the case of CS(=O)(=O)c1ccc(NC(=O)c2cccc(S(=O)(=O)Cc3ccc(Cl)cc3)c2)cc1, the inhibition [2] was 17%.
O=C(Nc1ccc(Cl)cc1)c1cccc(S(=O)(=O)Cc2ccc(Cl)cc2)c1 showed an inhibition [2] of 0%.
N#Cc1ccc(NC(=O)c2cccc(SCc3ccc(Cl)cc3)c2)cc1 showed an inhibition [2] of 81%, a pIC50 [1] of 5.54 and an inhibition [3] of 8%. For the same compound, the inhibition [4] was 0%.
N#Cc1ccc(NC(=O)c2cccc([S+]([O-])Cc3ccc(Cl)cc3)c2)cc1 (stereo not drawn) gave an inhibition [2] of 47%, a pIC50 [1] of 5.15 and an inhibition [3] of 12%. The inhibition [4] was 11%.
COc1ccc(CS(=O)(=O)c2cccc(C(=O)Nc3ccc(C#N)cc3)c2)cc1 showed an inhibition [2] of 50%, a pIC50 [1] of 5.17 and an inhibition [3] of 3%. For the same compound, the inhibition [4] was 0%.
For CS(=O)(=O)c1ccc(NC(=O)c2cccc([S+]([O-])Cc3ccc(Cl)cc3)c2)cc1 (stereo not drawn), the inhibition [2] was 18%.
Compound CC(=O)c1ccc(NC(=O)c2cccc(S(=O)(=O)Cc3ccc(Cl)cc3)c2)cc1 has an inhibition [2] of 23%.
Compound O=C(Nc1ccc(Br)cc1)c1cccc(S(=O)(=O)Cc2ccc(Cl)cc2)c1 has an inhibition [2] of 0%.
C[S+]([O-])c1ccc(NC(=O)c2cccc([S+]([O-])Cc3ccc(Cl)cc3)c2)cc1 (stereo not drawn) gave an inhibition [2] of 24%.
